We go through 2 compounds from ChEMBL document CHEMBL1142554, “Lyngbyastatin 2 and norlyngbyastatin 2, analogues of dolastatin G and nordolastatin G from the marine cyanobacterium Lyngbya majuscula” (J Nat Prod, 1999).

The IC50 is the concentration that inhibits the measured activity by half. Lower therefore signals greater potency in that assay.

A short description of data set [1]: Inhibition of microfilament assembly.
For a further data set, the species on record is Mus musculus. Put plainly: Toxicity in mouse. In kind it is organism-based. The conditions noted are these: in vivo.
A further data set concerns KB. Put plainly: Cytotoxicity against human KB cells. The format is functional, cell-based.
The test system of a further data set is MC-38. Put plainly: Cytotoxicity against mouse C38 cells at 1.8 mg/kg by in vivo assay. In kind it is functional, organism-based. Details: dose 1.8 mg/kg. The method in brief: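 In vivo mouse model bearing the murine colon adenocarcinoma C38, with compound dosed at 1.8 mg/kg or lower.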
The subject of a further data set is LoVo. Put plainly: Cytotoxicity against human LoVo cells. The format is functional, cell-based.
Data set [2] concerns the target T1, DNA topoisomerase 1 (Homo sapiens) (UniProt P11387).
T1 sequence (whole entry): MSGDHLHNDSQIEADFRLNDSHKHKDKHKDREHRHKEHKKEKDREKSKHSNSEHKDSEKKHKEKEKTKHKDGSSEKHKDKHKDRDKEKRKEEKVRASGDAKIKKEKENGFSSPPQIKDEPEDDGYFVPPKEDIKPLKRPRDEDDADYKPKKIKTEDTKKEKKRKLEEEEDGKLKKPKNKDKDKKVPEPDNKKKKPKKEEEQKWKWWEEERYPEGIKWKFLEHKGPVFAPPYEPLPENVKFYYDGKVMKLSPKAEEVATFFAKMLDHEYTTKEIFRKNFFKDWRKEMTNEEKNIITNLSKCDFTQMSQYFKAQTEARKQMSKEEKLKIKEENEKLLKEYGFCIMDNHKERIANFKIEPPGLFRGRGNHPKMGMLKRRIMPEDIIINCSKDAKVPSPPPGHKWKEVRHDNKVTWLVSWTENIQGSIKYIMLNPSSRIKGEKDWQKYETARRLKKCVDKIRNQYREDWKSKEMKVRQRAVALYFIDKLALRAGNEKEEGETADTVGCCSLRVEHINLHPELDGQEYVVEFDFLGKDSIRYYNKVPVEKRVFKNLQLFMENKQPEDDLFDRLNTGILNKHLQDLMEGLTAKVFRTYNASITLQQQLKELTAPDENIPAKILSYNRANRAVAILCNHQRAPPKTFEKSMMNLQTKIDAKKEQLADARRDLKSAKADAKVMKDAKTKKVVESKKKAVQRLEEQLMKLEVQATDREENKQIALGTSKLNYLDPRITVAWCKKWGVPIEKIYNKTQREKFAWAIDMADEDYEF
Put plainly: Inhibition of topoisomerase 1.

The nature of data set [3]: Inhibition of microtubule assembly.

≈ marks a conversion by molar mass, not a printed value. Calls of active or inactive are those of the source. No cut-off for these calls is given here. Starred links: 1 amine or outer side, 2 acyl side, 3 side chain; linkers in the order of their positions; H or OH if unused. Positions of bridges follow the written chain, without caps; N, C: chain ends. Non-standard residues stand in square brackets, D forms with d. Residues, ends and D or L forms follow the SMILES beside them. X1 = CC[C@H](CCC[C@@H](O)[C@@H](C)C(=O)O[C@H](C)[C@@H](C)C/C=C(C)/C(=C\C(=O)[*:1])OC)O[*:2]; X2 = CC[C@H](CCC[C@@H](O)[C@@H](C)C(=O)O[C@H](C)[C@@H](C)C/C=C(\C)C(=O)CC(=O)[*:1])O[*:2]; NMeI = CC[C@H](C)[C@H](NC)C(=O)O; NMeV = CN[C@H](C(=O)O)C(C)C; NMeS = CN[C@@H](CO)C(=O)O

Regarding `CC[C@@H]1CCC[C@@H](O)[C@@H](C)C(=O)O[C@H](C)[C@@H](C)C/C=C(C)/C(OC)=C\C(=O)N(C)[C@@H]([C@@H](C)CC)C(=O)N(C)[C@@H](C(C)C)C(=O)N(C)[C@@H](COC)C(=O)N2CCC[C@H]2C(=O)N(C)[C@@H](C(C)C)C(=O)N2CCC[C@H]2C(=O)O1` [LYNGBYASTATIN 2] ([NMeI][NMeV][NMeS](Me)P[NMeV]P; linker N-C via X1), the outcome (in data set [1]; in the data set on MC-38; in data set [2]; in data set [3]) was inactive. For the same compound, the LD100 in the data set listed under Mus musculus was 3 mg/kg. In addition, the IC50 in the data set with KB was 0.02 µg/mL (≈ 0.0189 µM); in the data set on LoVo it was 0.014 µg/mL (≈ 0.0132 µM).

In the case of `CC[C@@H]1CCC[C@@H](O)[C@@H](C)C(=O)O[C@H](C)[C@@H](C)C/C=C(\C)C(=O)CC(=O)N(C)[C@@H]([C@@H](C)CC)C(=O)N(C)[C@@H](C(C)C)C(=O)N(C)[C@@H](COC)C(=O)N2CCC[C@H]2C(=O)N(C)[C@@H](C(C)C)C(=O)N2CCC[C@H]2C(=O)O1` [NORLYNGBYASTATIN 2] ([NMeI][NMeV][NMeS](Me)P[NMeV]P; linker N-C via X2), the outcome in data set [1], in data set [2] and in data set [3] was inactive. The IC50 with KB is 0.93 µg/mL (≈ 0.89 µM); in the data set with LoVo it was 0.475 µg/mL (≈ 0.454 µM).
